In assay [1] the target is T1, Serotonin 3 (5-HT3) receptor (Rattus norvegicus, UniProt P35563+Q9JJ16).
T1 sequence (P35563 whole entry): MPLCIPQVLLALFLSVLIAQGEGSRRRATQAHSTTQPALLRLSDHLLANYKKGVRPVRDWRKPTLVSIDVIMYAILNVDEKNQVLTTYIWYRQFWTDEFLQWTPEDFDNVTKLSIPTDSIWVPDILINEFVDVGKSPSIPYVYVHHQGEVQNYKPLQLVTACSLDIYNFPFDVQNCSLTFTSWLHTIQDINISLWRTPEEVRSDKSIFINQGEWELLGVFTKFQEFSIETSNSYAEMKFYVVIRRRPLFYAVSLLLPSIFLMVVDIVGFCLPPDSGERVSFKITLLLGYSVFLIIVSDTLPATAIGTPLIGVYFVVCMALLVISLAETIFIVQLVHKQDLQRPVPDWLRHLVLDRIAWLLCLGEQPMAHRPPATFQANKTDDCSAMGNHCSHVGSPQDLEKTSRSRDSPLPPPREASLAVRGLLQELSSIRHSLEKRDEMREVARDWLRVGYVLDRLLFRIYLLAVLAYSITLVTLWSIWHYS
T1 sequence (Q9JJ16 whole entry): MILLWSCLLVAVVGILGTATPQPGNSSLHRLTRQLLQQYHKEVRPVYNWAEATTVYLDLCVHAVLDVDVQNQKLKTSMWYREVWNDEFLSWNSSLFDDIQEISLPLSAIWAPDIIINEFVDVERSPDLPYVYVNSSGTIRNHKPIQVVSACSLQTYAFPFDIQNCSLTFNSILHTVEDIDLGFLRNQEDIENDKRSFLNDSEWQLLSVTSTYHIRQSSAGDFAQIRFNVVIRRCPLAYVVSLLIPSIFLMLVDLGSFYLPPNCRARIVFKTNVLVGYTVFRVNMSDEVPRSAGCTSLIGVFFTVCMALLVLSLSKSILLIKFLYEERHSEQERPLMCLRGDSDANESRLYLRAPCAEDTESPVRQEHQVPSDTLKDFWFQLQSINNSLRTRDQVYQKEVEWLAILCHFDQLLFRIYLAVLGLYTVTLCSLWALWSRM
The experiment in a line: In vitro inhibitory concentration against radioligand [3H]BRL-43694 binding to 5-hydroxytryptamine 3 receptor in rat cortical membrane. It counts as cell membranes. In a few lines: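 Rat cortex was homogenized in 50 mM Hepes-HCl pH 7.5, then incubated in 50 mM Hepes-HCl pH 7.4 with 10 μM pargyline. [3H]-BRL43694 1 nM final, 30 min at 25 °C; nonspecific binding with GR38032 10 μM. Filtration through GF/B, liquid scintillation counting, IC50 from dose-inhibition curves.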

Assay [2] concerns the target 5-hydroxytryptamine receptor 2A (Rattus norvegicus, UniProt P14842). The experiment in a line: In vitro inhibitory concentration against radioligand [3H]ketanserin binding to 5-hydroxytryptamine 2A receptor in rat cortical membrane. It counts as cell membranes. The procedure, abridged: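 Cortex from male rats (~150 g) was washed in Tris-HCl pH 7.4 and incubated in 50 mM Tris-HCl pH 7.7. [3H]ketanserin 0.7 nM final, 15 min at 37 °C; nonspecific binding with methysergide. Filtration and scintillation counting; concentration inhibiting binding by 50% derived from dose-inhibition curves.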

Assay [3] addresses 5-hydroxytryptamine receptor 1B (Rattus norvegicus, UniProt P28564). As to the kind of experiment: In vitro inhibitory concentration against radioligand [3H]5-HT binding to 5-hydroxytryptamine 1B receptor in rat striatal membrane. Type of assay: cell membranes, Striatum. In a few lines: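 Striatum came from decapitated male rats (~150 g). Membranes were washed in 50 mM Tris-HCl pH 7.4 with a 10 min preincubation at 37 °C. Incubation buffer had 4 mM CaCl2, 0.1% ascorbic acid and 10 μM pargyline. [3H]5-HT 2 nM final, 30 min at 25 °C; nonspecific binding with 5-HT 10 μM. Bound ligand collected by filtration and scintillation-counted; IC50 by curve fitting.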

In assay [4] the target is 5-hydroxytryptamine receptor 1B (Rattus norvegicus) (UniProt P28564). The experiment in a line: Compound at 10E-5 M was tested in vitro for the inhibition of radioligand [3H]5-HT binding to 5-hydroxytryptamine 1B receptor in rat striatal membrane. Particulars: Striatum. It counts as cell membranes.
In assay [5] the target is Serotonin 1a (5-HT1a) receptor/Adrenergic receptor alpha-1 (Rattus norvegicus) (UniProt P15823+P23944+P43140+P19327). The experiment in a line: Selectivity for alpha-1-adrenergic receptor to that of 5-HT1A receptor. Type of assay: protein assay. The procedure, abridged: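 Ratio of IC50 at α1-adrenoceptors ([3H]prazosin, rat cortex) to IC50 at 5-HT1A receptors ([3H]-8-OH-DPAT, rat hippocampus). Each IC50 came from radioligand displacement curves.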

As usually defined, the IC50 is the concentration at which inhibition is half-maximal. Read a high IC50 as weaker potency. By inhibition is commonly meant the percentage by which the read-out fell short of the control. Higher therefore signals a strong effect.

5-hydroxytryptamine receptor 2A, sequence (P14842 whole entry): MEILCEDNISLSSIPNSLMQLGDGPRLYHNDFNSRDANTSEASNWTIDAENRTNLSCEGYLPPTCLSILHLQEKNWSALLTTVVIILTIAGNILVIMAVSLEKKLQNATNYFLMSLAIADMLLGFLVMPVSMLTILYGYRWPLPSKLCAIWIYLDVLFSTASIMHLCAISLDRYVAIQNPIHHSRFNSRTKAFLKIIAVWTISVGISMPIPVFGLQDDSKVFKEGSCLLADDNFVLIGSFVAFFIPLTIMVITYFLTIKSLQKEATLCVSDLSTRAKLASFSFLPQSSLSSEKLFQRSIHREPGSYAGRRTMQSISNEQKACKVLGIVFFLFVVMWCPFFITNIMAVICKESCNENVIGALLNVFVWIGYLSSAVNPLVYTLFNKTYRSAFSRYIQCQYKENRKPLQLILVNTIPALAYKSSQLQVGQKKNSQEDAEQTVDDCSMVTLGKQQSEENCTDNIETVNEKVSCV
5-hydroxytryptamine receptor 1B, sequence (P28564 whole entry): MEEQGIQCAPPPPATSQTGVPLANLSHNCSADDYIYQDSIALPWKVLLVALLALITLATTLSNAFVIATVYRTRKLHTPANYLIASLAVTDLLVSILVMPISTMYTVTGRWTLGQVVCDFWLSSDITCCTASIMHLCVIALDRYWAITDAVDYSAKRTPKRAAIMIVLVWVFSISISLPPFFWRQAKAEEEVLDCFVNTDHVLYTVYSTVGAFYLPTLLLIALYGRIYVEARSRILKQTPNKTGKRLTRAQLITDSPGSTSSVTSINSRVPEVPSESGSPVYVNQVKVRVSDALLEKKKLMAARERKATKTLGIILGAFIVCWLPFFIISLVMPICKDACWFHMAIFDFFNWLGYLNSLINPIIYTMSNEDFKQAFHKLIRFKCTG
5-hydroxytryptamine receptor 1B (Rattus norvegicus), sequence (P28564 whole entry): as above

`COc1ccccc1N1CCN(CCCSc2nc3sc(C)c(C)c3c(=O)n2N)CC1`: the IC50 in assay [1] was 800 nM; in assay [2] it was 300 nM; in assay [3], 700 nM.

Take `Cc1sc2nc(SCCCN3CCN(c4ncccn4)CC3)n(N)c(=O)c2c1C`: the IC50 in assay [1] amounted to 20 nM; in assay [2], 1000 nM. In assay [4], this compound yielded an inhibition below 50%. This compound also gave a Selectivity in assay [5] of 74.

`COc1ccccc1C1CCN(CCCSc2nc3sc(C)c(C)c3c(=O)n2N)CC1`: the 50% inhibitory concentration (IC50) in assay [1] is 600 nM; in assay [2] it was 300 nM; in assay [3], 1400 nM.

For the origin of these results see ChEMBL document CHEMBL1129944, “[[(Arylpiperazinyl)alkyl]thio]thieno[2,3-d]pyrimidinone derivatives as high-affinity, selective 5-HT1A receptor ligands” (J Med Chem, 1997).
